Measurements reported in ChEMBL document CHEMBL1147739, “Identification of the key residue of calcitonin gene related peptide (CGRP) 27-37 to obtain antagonists with picomolar affinity at the CGRP receptor” (J Med Chem, 2006).
*1 amine or outer side, *2 acyl side, *3 side chain or, on linkers, in order; H or OH if unused. Where a SMILES comes first, the peptide text is derived from it. [ ]: non-standard residue; d: D form. X2 = COC(=O)[C@@H]1[C@@H](N[*:1])[C@H]1C(=O)[*:2]; X1 = COC(=O)[C@H]1[C@H](N[*:1])[C@@H]1C(=O)[*:2]

Experiments:
[1] = molecular target: T1, Calcitonin-gene-related peptide receptor, CALCRL/RAMP1 (Homo sapiens, UniProt O60894+Q16602); assay: Displacement of [3H-propionyl-K24] from halphaCGRP expressed in human neuroblastoma SK-N-MC cells; type: cell-based
T1 sequence (O60894 whole entry): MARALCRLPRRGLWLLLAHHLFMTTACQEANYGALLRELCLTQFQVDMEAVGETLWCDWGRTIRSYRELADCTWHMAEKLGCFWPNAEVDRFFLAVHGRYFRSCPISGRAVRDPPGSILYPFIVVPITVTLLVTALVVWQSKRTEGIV
T1 sequence (Q16602 whole entry): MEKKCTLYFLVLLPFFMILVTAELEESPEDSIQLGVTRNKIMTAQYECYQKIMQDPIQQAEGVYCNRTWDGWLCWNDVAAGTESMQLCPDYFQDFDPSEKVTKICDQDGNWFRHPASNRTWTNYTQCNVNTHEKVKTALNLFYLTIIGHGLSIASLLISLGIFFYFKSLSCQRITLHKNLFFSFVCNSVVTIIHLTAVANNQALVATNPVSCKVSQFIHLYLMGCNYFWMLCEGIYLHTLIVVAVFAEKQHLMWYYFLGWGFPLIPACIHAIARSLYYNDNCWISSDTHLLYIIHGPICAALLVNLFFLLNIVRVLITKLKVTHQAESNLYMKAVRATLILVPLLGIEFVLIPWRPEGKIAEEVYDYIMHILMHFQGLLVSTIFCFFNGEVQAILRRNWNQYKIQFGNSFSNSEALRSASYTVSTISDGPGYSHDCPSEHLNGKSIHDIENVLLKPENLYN
Outline: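 Whole SK-N-MC cells, 3 million/mL in Tris pH 7.4 buffer with NaCl, MgCl2, Pefabloc and 1% BSA. Incubated 90 min at room temperature with 1 nM [3H-propionyl-K24]-hRCGRP 8-37 and competitor (10-5-10-14 M). Separated by centrifugation with a cold wash, then β-counted. IC50 by nonlinear regression, converted to Ki by Cheng-Prusoff with tracer KD. Three experiments in triplicate.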

[2] = molecular target: T1, Calcitonin-gene-related peptide receptor, CALCRL/RAMP1; assay: Antagonist activity on halphaCGRP-induced cAMP accumulation at human neuroblastoma SK-N-MC cells; type: functional, cell-based; settings: read-out: pA2 (converted)
Outline: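 SK-N-MC cells detached with PBS-EDTA, washed in HEPES/glucose Hank's, ~2 million cells/mL in buffer with 1 mM IBMX and 1% BSA. Preincubated 15 min at 37 °C, then 15 min with hRCGRP (10-5-10-12 M) alone or with fixed antagonist (10 or 100 nM). cAMP extracted with HCl, AlphaScreen read-out. Agonist EC50 shifts gave concentration ratios, and apparent pA2 = log((CR-1)/[B]). Three experiments in triplicate.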

[3] = molecular target: T1, Calcitonin-gene-related peptide receptor, CALCRL/RAMP1; assay: Displacement of [125I-Tyr10] from halphaCGRP expressed in human neuroblastoma SK-N-MC cells; type: cell-based

Compound	Ki [1]	Kb [2]	Ki [3]
CC(C)[C@H](NC(=O)[C@H](CC(=O)O)NC(=O)[C@@H](NC(=O)[C@@H]1CCCCN1C(=O)[C@@H](NC(=O)[C@@H](N)Cc1ccccc1)C(C)C)[C@@H](C)O)C(=O)NCC(=O)N1CCC[C@H]1C(=O)N[C@@H](Cc1ccccc1)C(=O)N[C@@H](C)C(=O)N[C@@H](Cc1ccccc1)C(=O)O	> 10000 nM	–	–
COC(=O)[C@@H]1[C@@H](NC(=O)[C@@H](NC(=O)[C@@H](N)Cc2ccccc2)C(C)C)[C@H]1C(=O)N[C@H](C(=O)N[C@@H](CC(=O)O)C(=O)N[C@H](C(=O)NCC(=O)N1CCC[C@H]1C(=O)N[C@@H](Cc1ccccc1)C(=O)N[C@@H](C)C(=O)N[C@@H](Cc1ccccc1)C(=O)O)C(C)C)[C@@H](C)O	> 10000 nM	–	–
COC(=O)[C@H]1[C@H](NC(=O)CNC(=O)[C@@H](NC(=O)[C@H](CC(=O)O)NC(=O)[C@@H](NC(=O)[C@@H]2CCCN2C(=O)[C@@H](NC(=O)[C@@H](N)Cc2ccccc2)C(C)C)[C@@H](C)O)C(C)C)[C@@H]1C(=O)N[C@@H](Cc1ccccc1)C(=O)N[C@@H](C)C(=O)N[C@@H](Cc1ccccc1)C(=O)O (H-FVPTDVG[X1]FAF-OH)	> 10000 nM	–	–
COC(=O)[C@@H]1[C@@H](NC(=O)CNC(=O)[C@@H](NC(=O)[C@H](CC(=O)O)NC(=O)[C@@H](NC(=O)[C@@H]2CCCN2C(=O)[C@@H](NC(=O)[C@@H](N)Cc2ccccc2)C(C)C)[C@@H](C)O)C(C)C)[C@H]1C(=O)N[C@@H](Cc1ccccc1)C(=O)N[C@@H](C)C(=O)N[C@@H](Cc1ccccc1)C(=O)O (H-FVPTDVG[X2]FAF-OH)	> 10000 nM	–	–
COC(=O)[C@H]1[C@H](NC(=O)CNC(=O)[C@@H](NC(=O)[C@H](CC(N)=O)NC(=O)[C@@H](NC(=O)[C@@H]2CCCN2C(=O)[C@@H](NC(=O)[C@@H](N)Cc2ccccc2)C(C)C)[C@@H](C)O)C(C)C)[C@@H]1C(=O)N[C@@H](Cc1ccccc1)C(=O)N[C@@H](C)C(=O)N[C@@H](Cc1ccccc1)C(=O)O (H-FVPTNVG[X1]FAF-OH)	> 10000 nM	–	–
COC(=O)[C@@H]1[C@@H](NC(=O)CNC(=O)[C@@H](NC(=O)[C@H](CC(N)=O)NC(=O)[C@@H](NC(=O)[C@@H]2CCCN2C(=O)[C@@H](NC(=O)[C@@H](N)Cc2ccccc2)C(C)C)[C@@H](C)O)C(C)C)[C@H]1C(=O)N[C@@H](Cc1ccccc1)C(=O)N[C@@H](C)C(=O)N[C@@H](Cc1ccccc1)C(=O)O (H-FVPTNVG[X2]FAF-OH)	> 10000 nM	–	–
H-FVPTDVGAFAF-OH	13.6 nM	–	76.8 nM

These reach a lower Ki [1]. Values come first.

Ki [1]	Kb [2]	Ki [3]	Compound
0.02 nM	6.31 nM	–	CC(C)[C@H](NC(=O)[C@H](CC(=O)O)NC(=O)[C@@H](NC(=O)[C@@H]1Cc2ccccc2CN1C(=O)[C@@H](NC(=O)[C@@H](N)Cc1ccccc1)C(C)C)[C@@H](C)O)C(=O)NCC(=O)N1CCC[C@H]1C(=O)N[C@@H](Cc1ccccc1)C(=O)N[C@@H](C)C(=O)N[C@@H](Cc1ccccc1)C(=O)O
0.006 nM	31.6 nM	–	CC(C)[C@H](NC(=O)[C@H](CC(=O)O)NC(=O)[C@@H](NC(=O)[C@@H]1C[C@@H](O)CN1C(=O)[C@@H](NC(=O)[C@@H](N)Cc1ccccc1)C(C)C)[C@@H](C)O)C(=O)NCC(=O)N1CCC[C@H]1C(=O)N[C@@H](Cc1ccccc1)C(=O)N[C@@H](C)C(=O)N[C@@H](Cc1ccccc1)C(=O)O
0.02 nM	–	14 nM	CC(C)[C@H](NC(=O)[C@H](CC(=O)O)NC(=O)[C@@H](NC(=O)[C@@H]1CCCN1C(=O)[C@@H](NC(=O)[C@@H](N)Cc1ccccc1)C(C)C)[C@@H](C)O)C(=O)NCC(=O)N1CCC[C@H]1C(=O)N[C@@H](Cc1ccccc1)C(=O)N[C@@H](C)C(=O)N[C@@H](Cc1ccccc1)C(=O)O
0.002 nM	10 nM	–	CC(C)[C@H](NC(=O)[C@H](CC(=O)O)NC(=O)[C@@H](NC(=O)C(C)(C)NC(=O)[C@@H](NC(=O)[C@@H](N)Cc1ccccc1)C(C)C)[C@@H](C)O)C(=O)NCC(=O)N1CCC[C@H]1C(=O)N[C@@H](Cc1ccccc1)C(=O)N[C@@H](C)C(=O)N[C@@H](Cc1ccccc1)C(=O)O
0.7 nM	–	–	COC(=O)[C@H]1[C@H](NC(=O)[C@@H](NC(=O)[C@@H](N)Cc2ccccc2)C(C)C)[C@@H]1C(=O)N[C@H](C(=O)N[C@@H](CC(=O)O)C(=O)N[C@H](C(=O)NCC(=O)N1CCC[C@H]1C(=O)N[C@@H](Cc1ccccc1)C(=O)N[C@@H](C)C(=O)N[C@@H](Cc1ccccc1)C(=O)O)C(C)C)[C@@H](C)O
8.4 nM	25.1 nM	–	H-FVATDVGPFAF-OH
